Data set [1] is described as follows: Drug level in Sprague-Dawley rat plasma treated with Magnolol-4'-O-beta-D-glucopyranoside at 100 mg/kg, po by UPLC-IT-TOF-MS analysis. It counts as ADME, organism-based. As to conditions: in vivo. The essentials: (§1)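 Rats (n = 6) housed in metabolic cages received 100.0 mg/kg orally; controls received 0.5% CMC-Na. Plasma, urine and faeces were collected and analyzed by LC-IT-TOF-MS on a C18 column at 30 °C. Gradient 5–100% acetonitrile with 0.05% formic acid over 18 min at 0.2 mL/min; positive and negative ion MS/MS.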

The nature of data set [2]: Drug level in Sprague-Dawley rat urine treated with Magnolol-4'-O-beta-D-glucopyranoside at 100 mg/kg, po by UPLC-IT-TOF-MS analysis. It counts as ADME, organism-based. As to conditions: in vivo. The gist of the method: as §1
The nature of data set [3]: Drug level in Sprague-Dawley rat feces treated with Magnolol-4'-O-beta-D-glucopyranoside at 100 mg/kg, po by UPLC-IT-TOF-MS analysis. As to conditions: in vivo. It counts as ADME, organism-based. The gist of the method: as §1
A short description of data set [4]: Retention time of the compound by UPLC-IT-TOF-MS analysis. The format is physicochemical. The essentials: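 Retention on C18 column (100 × 2.1 mm, 1.8 µm) at 30 °C; mobile phase A 0.05% formic acid in water, B 0.05% formic acid in acetonitrile, 0.2 mL/min, linear 5–100% B over 0–18.0 min; IT-TOF-MS detection in positive and negative modes.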
Data set [5] deals with T1, Melatonin receptor type 1B (Homo sapiens) (UniProt P49286).
T1 sequence (whole entry): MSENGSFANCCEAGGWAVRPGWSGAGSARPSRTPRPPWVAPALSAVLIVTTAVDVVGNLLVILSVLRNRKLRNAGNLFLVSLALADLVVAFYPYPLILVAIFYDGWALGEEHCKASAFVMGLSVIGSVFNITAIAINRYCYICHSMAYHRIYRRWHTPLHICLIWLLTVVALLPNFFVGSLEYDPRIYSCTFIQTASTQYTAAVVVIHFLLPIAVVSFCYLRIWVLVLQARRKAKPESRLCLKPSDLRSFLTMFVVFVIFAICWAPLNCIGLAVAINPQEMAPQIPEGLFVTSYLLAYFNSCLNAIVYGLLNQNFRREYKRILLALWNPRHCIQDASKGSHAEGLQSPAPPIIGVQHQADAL
Nature of the data set: Agonist activity at human MT2 receptor expressed in HEK293 cells at 1 mM after 24 hrs by Fluo-8 dye-based calcium assay relative to control. The format is functional, cell-based. The essentials:
(§2)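 Fluo-8 calcium assay in HEK293 cells stably expressing human MT1 or MT2, seeded 4×10^4/well and incubated 24 h. Compounds tested at 1.00 mM, agomelatine positive control at 3.33 µM; fluorescence at ex 485/em 525 nm. Agonism expressed as mean ± SD, n = 3.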

In data set [6] the target is T1, Melatonin receptor type 1B (Homo sapiens). Nature of the data set: Potency index, ratio of compound effect to magnolol effect for human MT2 receptor. It counts as functional.
Data set [7] deals with Melatonin receptor type 1A (Homo sapiens, UniProt P48039). Nature of the data set: Agonist activity at human MT1 receptor expressed in HEK293 cells at 1 mM after 24 hrs by Fluo-8 dye-based calcium assay relative to control. The format is functional, cell-based. The essentials: as §2
Melatonin receptor type 1A, sequence (P48039 whole entry): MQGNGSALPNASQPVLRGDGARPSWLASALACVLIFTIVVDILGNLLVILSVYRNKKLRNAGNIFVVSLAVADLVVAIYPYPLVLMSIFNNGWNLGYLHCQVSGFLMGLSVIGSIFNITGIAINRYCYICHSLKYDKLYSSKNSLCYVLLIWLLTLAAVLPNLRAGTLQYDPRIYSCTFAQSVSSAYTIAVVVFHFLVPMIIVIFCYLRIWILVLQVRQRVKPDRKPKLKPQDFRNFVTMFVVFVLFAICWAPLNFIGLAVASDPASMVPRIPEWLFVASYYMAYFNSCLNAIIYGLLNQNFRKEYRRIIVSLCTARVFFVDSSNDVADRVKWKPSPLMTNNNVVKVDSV
The subject of data set [8] is Mus musculus. The data set can be described thus: Antidepressant activity in Kunming mouse assessed as decrease in immobility time at 20 mg/kg, po by tail suspension test. It counts as functional, organism-based. The essentials: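 Male Kunming mice (18–20 g), dosed orally and tested acoustically and visually isolated. Each was suspended 50 cm above a wooden box by tape placed about 1 cm from the tail tip for 6 min. Immobility (s) over the last 4 min was recorded automatically by video tracking; n = 10, mean ± SEM vs vehicle.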

Data set [9] deals with Mus musculus. Nature of the data set: Antidepressant activity in Kunming mouse assessed as decrease in immobility duration at 20 mg/kg, po by forced swim test. The format is functional, organism-based. The essentials: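 Male Kunming mice (18–20 g), group-housed at 22 ± 2 °C on a 12 h light/dark cycle, dosed orally. Each mouse was placed in a glass cylinder (25 cm high, 15 cm diameter) holding 10 cm of water at 25 ± 1 °C and made to swim for 6 min. Immobility over the last 4 min was scored automatically by video tracking; n = 10, mean ± SEM vs vehicle.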

Active and inactive are the calls of the source. No cut-off for these calls is given here.

For the compound `C=CCc1ccc(OC)c(-c2cc(CC=C)ccc2O[C@@H]2O[C@H](CO)[C@@H](O)[C@H](O)[C@H]2O)c1`, the Drug metabolism entry in [1], in data set [2] and in data set [3] was “Metabolite_Detected” throughout. This compound also yielded a Retention_time in [4] of 11.32 min.

Take `C=CCc1ccc(O)c(-c2cc(CC=C)ccc2OC(=O)CCCCl)c1`: the Activity in data set [5] came to 69.7%; in data set [7], 32%. In addition, the Ratio in data set [6] fell in the range of 3.5 to 4.5.

Turning to `CNCCC(Oc1ccc(C(F)(F)F)cc1)c1ccccc1` (stereo not given), the result in the data set with Mus musculus [8] and in the data set on Mus musculus [9] was Active.

Regarding `COc1ccc2cccc(CCNC(C)=O)c2c1`, in the data set on Mus musculus [8], the result was Active.

Source of the values: ChEMBL document CHEMBL4270555, “Synthesis and biological evaluation of magnolol derivatives as melatonergic receptor agonists with potential use in depression” (Eur J Med Chem, 2018).
